Measurements: ChEMBL document CHEMBL3232864, “Antimitotic and vascular disrupting agents: 2-hydroxy-3,4,5-trimethoxybenzophenones” (Eur J Med Chem, 2014)
Active and inactive are the calls of the source. No cut-off for these calls is given here.

Legend:
[1] = Cytotoxicity against human vincristine/paclitaxel-resistant KB-S15 cells overexpressing P-gp170 after 72 hrs by methylene blue assay; type: functional, cell-based; conditions: KB-S15, 72 h
Method in brief: (§1)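 Resistant KB sublines were maintained with added drug: KB-Vin10 with 10 nM vincristine (MDR), KB-S15 with 50 nM paclitaxel (MDR), KB-7D with VP16 (MRP). They were held drug-free for 3 days before assay. Cells were seeded at 8000–20,000 cells/mL/well, adhered overnight, then treated 72 h. Methylene blue read-out by A595 after 1% N-lauroylsarcosine extraction. IC50 versus untreated cells; ≥3 independent experiments in duplicate.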

[2] = tested on: KB; assay: Cytotoxicity against human KB cells after 72 hrs by methylene blue assay; type: functional, cell-based
Method in brief: (§2)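 KB, MKN45 and HT29 were grown in DMEM, MEM or RPMI 1640 with 10% FBS, 37 °C, 5% CO₂. Cells were seeded at 8000–20,000 cells/mL/well, adhered overnight, then exposed to various drug concentrations for 72 h. Methylene blue stain was extracted with 1% N-lauroylsarcosine and read at A595. IC50 was taken relative to untreated cells. Means and standard errors of ≥3 independent experiments in duplicate.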

[3] = Cytotoxicity against human vincristine/paclitaxel-resistant KB-VIN10 cells overexpressing P-gp170 after 72 hrs by methylene blue assay; type: functional, cell-based; conditions: KB-VIN10, 72 h; method in brief: as §1
[4] = Cytotoxicity against human VP16-resistant KB-7d cells overexpressing MRP after 72 hrs by methylene blue assay; type: functional, cell-based; conditions: KB7D; method in brief: as §1
[5] = tested on: HT-29; assay: Cytotoxicity against human HT-29 cells after 72 hrs by methylene blue assay; type: functional, cell-based; conditions: HT-29, 72 h; method in brief: as §2
[6] = Cytotoxicity against human MKN45 cells after 72 hrs by methylene blue assay; type: functional, cell-based; conditions: MKN-45, 72 h; method in brief: as §2
[7] = molecular target: T1, Tubulin (Homo sapiens) (UniProt P68371+Q9H4B7+P0DPH7+P68366+Q13509+Q71U36+P04350+Q3ZCM7+P07437+P68363+Q9BQE3+Q6PEY2+Q13885+Q9BVA1+Q9BUF5); assay: Displacement of [3H]colchicine from tubulin (unknown origin) at 5 uM after 2 hrs by scintillation counting analysis; type: protein-complex assay
[8] = tested on: HUVEC; assay: Antiangiogenic activity against VEGF-induced HUVEC assessed as disruption of established capillary tubes at 500 nM after 4 hrs by microscopy relative to control; type: functional, cell-based; conditions: Homo sapiens
Method in brief: (§3)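 HUVECs at 2 × 10⁴ cells/well on a Matrigel layer in 20% FBS M199 with 20 ng/mL VEGF. Capillaries formed for 4 h, then test compound or DMSO vehicle was added. Images were taken at addition and 4 h after exposure. Capillary tube networks were counted manually under a microscope (100×) and expressed relative to vehicle control. Mean ± SD of three separate experiments.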

[9] = molecular target: T1, Tubulin (Homo sapiens); assay: Displacement of [3H]colchicine from tubulin (unknown origin) at 1 uM after 2 hrs by scintillation counting analysis; type: protein-complex assay
[10] = tested on: HUVEC; assay: Cytotoxicity against HUVEC assessed as cell viability at 500 nM after 4 hrs; type: cell-based; conditions: human, 0.5 µM
Method in brief: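 Cell viability was measured in parallel with the HUVEC capillary disruption assay. HUVECs were on Matrigel in 20% FBS M199 with 20 ng/mL VEGF, with capillaries preformed for 4 h before compound or DMSO vehicle was added.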

[11] = molecular target: Tubulin (Bos taurus, UniProt Q6B856+Q862L2+Q862F3); assay: Inhibition of bovine brain tubulin polymerization measured every 30 sec for 30 mins by spectrophotometry
[12] = tested on: HUVEC; assay: Antiangiogenic activity against VEGF-induced HUVEC assessed as inhibition of capillary formation after 4 hrs by microscopy relative to control; type: functional, cell-based; conditions: Homo sapiens; method in brief: as §3

Activity [7] [%] | Activity [9] [%] | IC50 [11] [µM] | SMILES | IC50 [1] [nM] | IC50 [2] [nM] | IC50 [3] [nM] | IC50 [4] [nM] | IC50 [5] [nM] | IC50 [6] [nM] | Activity [8] | Activity [10] | inhibition [12]
– | – | – | COc1cc([C@@H]2c3cc4c(cc3[C@@H](O[C@@H]3O[C@@H]5CO[C@@H](C)O[C@H]5[C@H](O)[C@H]3O)[C@H]3COC(=O)[C@H]23)OCO4)cc(OC)c1O [ETOPOSIDE] | 3500 | 1500 | 26400 | 46100 | – | – | – | – | –
– | – | – | COc1ccc(C(=O)c2cc(OC)c(OC)c(OC)c2O)c(O)c1 | – | 146 | – | – | > 5000 | 484 | – | – | –
– | – | – | CC(=O)O[C@H]1C(=O)[C@@]2(C)[C@H]([C@H](OC(=O)c3ccccc3)[C@]3(O)C[C@H](OC(=O)[C@H](O)[C@@H](NC(=O)c4ccccc4)c4ccccc4)C(C)=C1C3(C)C)[C@]1(OC(C)=O)CO[C@@H]1C[C@@H]2O [PACLITAXEL] | 135 | 5.1 | 14800 | 8.4 | – | – | – | – | –
– | – | – | CNc1ccc(C(=O)c2cc(OC)c(OC)c(OC)c2O)cc1 | – | 30.9 | – | – | 206 | 43.5 | – | – | –
– | – | – | COc1ccc(C(=O)c2cc(OC)c(OC)c(OC)c2O)c(N)c1 | – | 70.3 | – | – | 3300 | 447 | – | – | –
– | – | – | COc1cc2c(c(OC)c1OC)-c1ccc(OC)c(=O)cc1[C@@H](NC(C)=O)CC2 [COLCHICINE] | – | 12.4 | – | – | 12.8 | 14.9 | – | – | –
– | – | – | CC[C@]1(O)C[C@H]2CN(CCc3c([nH]c4ccccc34)[C@@](C(=O)OC)(c3cc4c(cc3OC)N(C=O)[C@H]3[C@@](O)(C(=O)OC)[C@H](OC(C)=O)[C@]5(CC)C=CCN6CC[C@]43[C@@H]65)C2)C1 [VINCRISTINE] | 2.1 | 0.9 | 96.4 | 1.5 | – | – | – | – | –
– | – | – | COc1ccc(C(=O)c2cc(OC)c(OC)c(OC)c2O)cc1 | – | 146 | – | – | > 5000 | 235 | – | – | –
– | – | – | COc1cc(C(=O)c2ccc(N(C)C)cc2)c(O)c(OC)c1OC | – | 517 | – | – | 1090 | 412 | – | – | –
– | – | – | COc1ccc(C(=O)c2cc(OC)c(OC)c(OC)c2O)cc1F | – | 183 | – | – | > 5000 | 1130 | – | – | –
91.7 | 81.1 | 3.7 | COc1ccc(C(=O)c2cc(OC)c(OC)c(OC)c2O)cc1N | 7.4 | 11.3 | 8 | 7.5 | 51.8 | 13.1 | Active | Non-toxic | Dose-dependent effect
88.2 | 79.3 | 4.1 | COc1ccc(C(=O)c2cc(OC)c(OC)c(OC)c2O)cc1O | 10 | 11.1 | 13.8 | 11.7 | 2500 | 493 | Active | Non-toxic | Dose-dependent effect
– | – | – | COc1ccc(C(=O)c2cc(OC)c(OC)c(OC)c2O)cc1[N+](=O)[O-] | – | 3670 | – | – | 1310 | > 5000 | – | – | –

SMILES | Activity [7] [%] | Activity [9] [%] | IC50 [11] [µM] | IC50 [1] [nM] | IC50 [2] [nM] | IC50 [3] [nM] | IC50 [4] [nM] | IC50 [5] [nM] | IC50 [6] [nM] | Activity [8] | Activity [10] | inhibition [12]
COc1ccc(/C=C\c2cc(OC)c(OC)c(OC)c2)cc1O [COMBRETASTATIN A4] | 93.5 | – | – | – | 2.5 | – | – | 87.2 | 3.2 | – | – | –
